# Laboratory results taken from ChEMBL document CHEMBL4715736, “Identification of anticancer agents based on the thieno[2,3-b]pyridine and 1H-pyrazole molecular scaffolds” (2016).
# Tested on: OVCAR-4
# Test: Growth inhibition of human OVCAR-4 cells assessed as cell growth at 10 uM incubated for 48 hrs by sulforhodamine B assay relative to control
# Assay type: functional
# Conditions: read-out: Activity
# Outline: (§1)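 Run by the NCI Developmental Therapeutics Program as part of its 60-line human tumour panel. Each compound tested at a single 10 µM dose. Growth expressed as % relative to untreated control cells (100%).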
row,Structure (SMILES),growth at 10 µM [%]
1,O=S(=O)(c1ccccc1)n1ccc(-c2ccc3c(c2)CCO3)n1,70.1

# Tested on: SW-620
# Test: Growth inhibition of human SW-620 cells assessed as cell growth at 10 uM incubated for 48 hrs by sulforhodamine B assay relative to control
# Assay type: functional
# Conditions: read-out: Activity
# Outline: as §1
row,Structure (SMILES),growth at 10 µM [%]
1,O=S(=O)(c1ccccc1)n1ccc(-c2ccc3c(c2)CCO3)n1,93.7

# Tested on: MCF7
# Test: Growth inhibition of human MCF7 cells assessed as cell growth at 10 uM incubated for 48 hrs by sulforhodamine B assay relative to control
# Assay type: functional
# Conditions: read-out: Activity
# Outline: (§2)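 Submitted to the NCI Developmental Therapeutics Program for the NCI60 human tumour cell line panel. First screen at a single 10 µM concentration. Read-out is growth relative to untreated control cells set at 100%.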
row,Structure (SMILES),growth at 10 µM [%]
1,O=S(=O)(c1ccccc1)n1ccc(-c2ccc3c(c2)CCO3)n1,83.2

# Tested on: CAKI-1
# Test: Growth inhibition of human CAKI-1 cells assessed as cell growth at 10 uM incubated for 48 hrs by sulforhodamine B assay relative to control
# Assay type: functional
# Conditions: read-out: Activity
# Outline: (§3)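 NCI Developmental Therapeutics Program NCI60 panel. Compounds that were active in the 10 µM one-dose screen went on to dose–response testing. Growth at each concentration is expressed relative to untreated control (100%). GI50 (concentration giving 50% of maximal inhibition of proliferation) and TGI (concentration giving total growth inhibition) were derived from the curves.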
row,Structure (SMILES),growth at 10 µM [%]
1,O=S(=O)(c1ccccc1)n1ccc(-c2ccc3c(c2)CCO3)n1,75.3

# Tested on: SNB-19
# Test: Growth inhibition of human SNB-19 cells assessed as cell growth at 10 uM incubated for 48 hrs by sulforhodamine B assay relative to control
# Assay type: functional
# Conditions: read-out: Activity
# Outline: as §1
row,Structure (SMILES),growth at 10 µM [%]
1,O=S(=O)(c1ccccc1)n1ccc(-c2ccc3c(c2)CCO3)n1,83.4

# Tested on: SK-OV-3
# Test: Growth inhibition of human SK-OV-3 cells assessed as cell growth at 10 uM incubated for 48 hrs by sulforhodamine B assay relative to control
# Assay type: functional
# Conditions: read-out: Activity
# Outline: as §1
row,Structure (SMILES),growth at 10 µM [%]
1,O=S(=O)(c1ccccc1)n1ccc(-c2ccc3c(c2)CCO3)n1,104

# Tested on: COLO 205
# Test: Growth inhibition of human COLO 205 cells assessed as cell growth at 10 uM incubated for 48 hrs by sulforhodamine B assay relative to control
# Assay type: functional
# Conditions: read-out: Activity
# Outline: as §3
row,Structure (SMILES),growth at 10 µM [%]
1,O=S(=O)(c1ccccc1)n1ccc(-c2ccc3c(c2)CCO3)n1,96.9

# Tested on: 786-0
# Test: Growth inhibition of human 786-0 cells assessed as cell growth at 10 uM incubated for 48 hrs by sulforhodamine B assay relative to control
# Assay type: functional
# Conditions: read-out: Activity
# Outline: as §3
row,Structure (SMILES),growth at 10 µM [%]
1,O=S(=O)(c1ccccc1)n1ccc(-c2ccc3c(c2)CCO3)n1,90.3

# Tested on: RPMI-8226
# Test: Growth inhibition of human RPMI-8226 cells assessed as cell growth at 10 uM incubated for 48 hrs by sulforhodamine B assay relative to control
# Assay type: functional
# Conditions: read-out: Activity
# Outline: as §1
row,Structure (SMILES),growth at 10 µM [%]
1,O=S(=O)(c1ccccc1)n1ccc(-c2ccc3c(c2)CCO3)n1,62.5

# Tested on: SK-MEL-2
# Test: Growth inhibition of human SK-MEL-2 cells assessed as cell growth at 10 uM incubated for 48 hrs by sulforhodamine B assay relative to control
# Assay type: functional
# Conditions: read-out: Activity
# Outline: as §1
row,Structure (SMILES),growth at 10 µM [%]
1,O=S(=O)(c1ccccc1)n1ccc(-c2ccc3c(c2)CCO3)n1,86.5

# Tested on: HT-29
# Test: Growth inhibition of human HT-29 cells assessed as cell growth at 10 uM incubated for 48 hrs by sulforhodamine B assay relative to control
# Assay type: functional
# Conditions: read-out: Activity
# Outline: as §2
row,Structure (SMILES),growth at 10 µM [%]
1,O=S(=O)(c1ccccc1)n1ccc(-c2ccc3c(c2)CCO3)n1,92.8

# Tested on: SR
# Test: Growth inhibition of human SR cells assessed as cell growth at 10 uM incubated for 48 hrs by sulforhodamine B assay relative to control
# Assay type: functional
# Conditions: read-out: Activity
# Outline: as §1
row,Structure (SMILES),growth at 10 µM [%]
1,O=S(=O)(c1ccccc1)n1ccc(-c2ccc3c(c2)CCO3)n1,73.3

# Tested on: LOX IMVI
# Test: Growth inhibition of human LOX IMVI cells assessed as cell growth at 10 uM incubated for 48 hrs by sulforhodamine B assay relative to control
# Assay type: functional
# Conditions: read-out: Activity
# Outline: as §2
row,Structure (SMILES),growth at 10 µM [%]
1,O=S(=O)(c1ccccc1)n1ccc(-c2ccc3c(c2)CCO3)n1,85.2

# Tested on: MDA-MB-231
# Test: Growth inhibition of human MDA-MB-231 cells assessed as cell growth at 10 uM incubated for 48 hrs by sulforhodamine B assay relative to control
# Assay type: functional
# Conditions: read-out: Activity
# Outline: as §2
row,Structure (SMILES),growth at 10 µM [%]
1,O=S(=O)(c1ccccc1)n1ccc(-c2ccc3c(c2)CCO3)n1,82.9

# Tested on: T47D
# Test: Growth inhibition of human T47D cells assessed as cell growth at 10 uM incubated for 48 hrs by sulforhodamine B assay relative to control
# Assay type: functional
# Conditions: read-out: Activity
# Outline: as §1
row,Structure (SMILES),growth at 10 µM [%]
1,O=S(=O)(c1ccccc1)n1ccc(-c2ccc3c(c2)CCO3)n1,68.8

# Tested on: HCC 2998
# Test: Growth inhibition of human HCC 2998 cells assessed as cell growth at 10 uM incubated for 48 hrs by sulforhodamine B assay relative to control
# Assay type: functional
# Conditions: read-out: Activity
# Outline: as §3
row,Structure (SMILES),growth at 10 µM [%]
1,O=S(=O)(c1ccccc1)n1ccc(-c2ccc3c(c2)CCO3)n1,90.8

# Tested on: BT-549
# Test: Growth inhibition of human BT-549 cells assessed as cell growth at 10 uM incubated for 48 hrs by sulforhodamine B assay relative to control
# Assay type: functional
# Conditions: read-out: Activity
# Outline: (§4)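 NCI Developmental Therapeutics Program NCI60 human tumour cell line panel, one-dose primary screen with every compound at 10 µM. Growth is expressed as % of untreated control cells (100%).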
row,Structure (SMILES),growth at 10 µM [%]
1,O=S(=O)(c1ccccc1)n1ccc(-c2ccc3c(c2)CCO3)n1,96

# Tested on: NCI-H23
# Test: Growth inhibition of human NCI-H23 cells assessed as cell growth at 10 uM incubated for 48 hrs by sulforhodamine B assay relative to control
# Assay type: functional
# Conditions: read-out: Activity
# Outline: as §2
row,Structure (SMILES),growth at 10 µM [%]
1,O=S(=O)(c1ccccc1)n1ccc(-c2ccc3c(c2)CCO3)n1,78.4

# Tested on: NCI-H522
# Test: Growth inhibition of human NCI-H522 cells assessed as cell growth at 10 uM incubated for 48 hrs by sulforhodamine B assay relative to control
# Assay type: functional
# Conditions: read-out: Activity
# Outline: as §2
row,Structure (SMILES),growth at 10 µM [%]
1,O=S(=O)(c1ccccc1)n1ccc(-c2ccc3c(c2)CCO3)n1,61.7

# Tested on: K562
# Test: Growth inhibition of human K562 cells assessed as cell growth at 10 uM incubated for 48 hrs by sulforhodamine B assay relative to control
# Assay type: functional
# Conditions: read-out: Activity
# Outline: as §2
row,Structure (SMILES),growth at 10 µM [%]
1,O=S(=O)(c1ccccc1)n1ccc(-c2ccc3c(c2)CCO3)n1,56

# Tested on: ACHN
# Test: Growth inhibition of human ACHN cells assessed as cell growth at 10 uM incubated for 48 hrs by sulforhodamine B assay relative to control
# Assay type: functional
# Conditions: read-out: Activity
# Outline: as §4
row,Structure (SMILES),growth at 10 µM [%]
1,O=S(=O)(c1ccccc1)n1ccc(-c2ccc3c(c2)CCO3)n1,78.4

# Tested on: DU-145
# Test: Growth inhibition of human DU-145 cells assessed as cell growth at 10 uM incubated for 48 hrs by sulforhodamine B assay relative to control
# Assay type: functional
# Conditions: read-out: Activity
# Outline: as §3
row,Structure (SMILES),growth at 10 µM [%]
1,O=S(=O)(c1ccccc1)n1ccc(-c2ccc3c(c2)CCO3)n1,95

# Tested on: SF-268
# Test: Growth inhibition of human SF-268 cells assessed as cell growth at 10 uM incubated for 48 hrs by sulforhodamine B assay relative to control
# Assay type: functional
# Conditions: read-out: Activity
# Outline: as §1
row,Structure (SMILES),growth at 10 µM [%]
1,O=S(=O)(c1ccccc1)n1ccc(-c2ccc3c(c2)CCO3)n1,92.8

# Tested on: OVCAR-8
# Test: Growth inhibition of human OVCAR-8 cells assessed as cell growth at 10 uM incubated for 48 hrs by sulforhodamine B assay relative to control
# Assay type: functional
# Conditions: read-out: Activity
# Outline: as §1
row,Structure (SMILES),growth at 10 µM [%]
1,O=S(=O)(c1ccccc1)n1ccc(-c2ccc3c(c2)CCO3)n1,84

# Tested on: TK-10
# Test: Growth inhibition of human TK-10 cells assessed as cell growth at 10 uM incubated for 48 hrs by sulforhodamine B assay relative to control
# Assay type: functional
# Conditions: read-out: Activity
# Outline: as §1
row,Structure (SMILES),growth at 10 µM [%]
1,O=S(=O)(c1ccccc1)n1ccc(-c2ccc3c(c2)CCO3)n1,76.2
